From PubChem
XiGFP reactiv – reactivates the inactive X chromosome in mouse fibroblasts. XiGFP mouse fibroblasts, % GFP-positive cells imaging, 3 d; cells co-treated with 5-aza-dC sensitizer; scaled so ellipticine positive control = 100%. activation, % at 7.58 µM. AID 743238. 0.055% of 360,000 active;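 active = mean normalized replicate activation at least 10% and every replicate at or above 10%; inconclusive = only one of the two criteria met; inactive = mean below 10% and not all replicates reach 10%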;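 note: 0% = median of on-plate neutral control wells and 100% = ellipticine 6 µM median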
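Material: XiGFP fibroblasts, SV40-immortalized; Buffer or medium: DMEM containing 5-aza-dC; Compound dosing: single point; Times: 3 days compound exposure.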
Wnt act – Wnt/beta-catenin pathway activation; Wnt/beta-catenin reporter cell assay, activator, plate reader; activation, % at 9.35 µM; 1.2% of 300,000 active; in the data active = activation above about 30%, passing the limit was not always enough; inconclusive = no clear call, values can overlap the other calls;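 note: 0% = neutral control wells and 100% = positive control wells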
esBAF inh – SWI/SNF esBAF complex inhibition | mouse ES cells, Bmi1-luciferase knock-in reporter, 24 h; 100% = twice the neutral-well signal | reporter increase, % at 12.5 µM | 2% of 350,000 active; in the data active = activation above about 40%; inconclusive = no clear call, values can overlap the other calls;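 note: 0% = median of the plate's neutral control wells and 100% = double that signal; a rise in the Bmi1 reporter signal indicates esBAF inhibition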
MITF act – increases MITF-driven TRPM1 promoter luciferase signal | 0.75% of 300,000 active | SK-MEL-5 TRPM1-promoter luciferase, 24 h; % of positive control, neutral wells = 0 | AID 588334 | activation, % at 12.5 µM;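 active = mean activation of at least 80% with every replicate also reaching 80%; inconclusive = mean reaches 80% but some replicate falls short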;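 note: 0% = neutral control wells and 100% = parthenolide positive control wells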
Vif imaging – HIV Vif inhibition. HEK293T cells, Vif self-association by quenched fluorescence, imaging, 24 h. inhibition, % at 7.49 µM. 0.35% of 340,000 active; in the data active = inhibition above about 50%, passing the limit was not always enough; inconclusive = no clear call, values can overlap the other calls; inactive = below about 31%
Active calls of the source: *; ? = inconclusive; · = no result shown. Most compounds without a hit are left out; they make up all but 2.6% or so of the library.

SMILES	XiGFP reactiv	Wnt act	esBAF inh	MITF act	Vif imaging
C=CCc1c(C)nc2c(-c3ccccc3)cnn2c1N1CCOCC1	0	40*	84*	76	3
CC(=O)NC1CCC(OC(=O)Nc2ccccc2)CC1 (configuration not stated)	0	2	53*	37	-3
COc1ccc(NC(=O)Nc2ccc3c(c2)CC(=O)N([C@@H](C)CO)C[C@H](C)[C@H](CN(C)S(=O)(=O)c2ccc(C)cc2)O3)cc1	0	·	·	·	·
CCOC(=O)C1CCN(C(=O)CN2C(=O)NC3(CCCCC3)C2=O)CC1	0	43*	1	3	0
C#CCOCCOCCOCCNc1nc(N2CCN(C(=O)CCCCCCCCCCNC(=O)[C@H]([C@@H](C)CC)n3cc(CCCCCN)nn3)CC2)nc(N2CCN(C(=O)CCCCCCCCCCNC(=O)[C@H](CO)n3cc(CCCCCN)nn3)CC2)n1	·	·	-9	-81	96*
COc1ccc(C)cc1-n1nnnc1SCC1CCCO1 (configuration not stated)	·	·	·	-6	·
COCc1cc(C)nc(SCC(=O)Nc2ccc3[nH]c(=O)[nH]c3c2)c1C#N	0	-4	-7	6	-2
CCC(=O)N1CC[C@H]2[C@H](CO)Nc3ccc(C#Cc4cccnc4)cc3[C@H]21	0	·	-4	·	·
O=C1C(SCCO)=C(SCCO)C(=O)c2ccccc21	88*	-1	-45	-111	·
O=C(Nc1ccccc1[N+](=O)[O-])C1COc2ccccc2O1 (configuration not stated)	0	14	45*	76	-18
C[C@@H]1CN([C@@H](C)CO)C(=O)c2cc(C#CCN(C)C)cnc2O[C@H]1CN(C)S(C)(=O)=O	-1	·	-1	·	·
c1ccc(-c2nc(-c3cccnc3)cs2)cc1	0	11	52*	35	-1
O=C(CCl)c1ccc2[nH]c(=O)oc2c1	0	36*	-1	-21	0
Cc1ccc2nc(/C(C#N)=C\c3ccc([N+](=O)[O-])o3)[nH]c2c1	·	·	-63	-91	4
Cc1ccc(-c2cc(-c3ccco3)c3c(N)c(C(=O)NN)oc3n2)cc1	0	-2	·	-17	-14
Cc1onc(-c2c(Cl)cccc2Cl)c1NC(=O)NC1CCSC1 (configuration not stated)	0	34*	·	·	-3
c1ccc(OCc2nc(-c3cccs3)no2)cc1	·	·	58*	108*	11
C[C@H]1CN([C@@H](C)CO)C(=O)Cc2cc(NS(=O)(=O)c3cccs3)ccc2O[C@H]1CN(C)CC1CCCCC1	0	·	-4	·	·
C[C@H](NC(=O)[C@@H]1[C@@H](CO)[C@@H]2Cn3c(ccc(C4=CCCC4)c3=O)[C@@H]2N1C)c1ccccc1	0	·	0	·	·
C[C@H](CO)N1C[C@H](C)[C@H](CN(C)S(=O)(=O)c2cn(C)cn2)Oc2ccc(NC(=O)CCN3CCOCC3)cc2CC1=O	0	·	0	·	·
Cc1ccc(-c2noc(-c3ccccc3C(=O)N3CCN(C)CC3)n2)cc1	·	-4	64*	·	-4
O=C(C[C@@H]1CC[C@H]2[C@@H](COC[C@H](O)CN2Cc2ccc(C(F)(F)F)cc2)O1)NCCc1ccccc1	0	·	-2	·	·
Cc1noc(C)c1NC(=O)N[C@H]1CC[C@H](CCNC(=O)C2CCC2)O[C@@H]1CO	0	·	-6	·	·
O=C(C[C@H]1C=C[C@H](NC(=O)C2CCOCC2)[C@@H](CO)O1)Nc1ccccc1	0	·	·	·	·
O=c1nc2c(-c3ccccc3F)n[nH]n2c2ccccc12	·	36*	22	·	-3
SMILES	XiGFP reactiv	Wnt act	esBAF inh	MITF act	Vif imaging
COc1ccc(OCc2nnc(SCC(=O)Nc3cccc(Cl)c3)o2)cc1	0	-1	-4	-2	51*
O=C(CNC(=O)c1ccccc1F)Nc1ccc2c(c1)CCC2	0	-3	?	75	8
C[C@H]1CCCCO[C@@H](CN(C)C(=O)c2ccncc2)[C@@H](C)CN([C@@H](C)CO)C(=O)c2cc(N(C)C)ccc2O1	0	·	3	·	·
CCOC(=O)c1ccc(NC(=O)CCSCCc2ccccn2)cc1	0	·	4	86*	-3
O=C(NCc1ccccc1)[C@@H]1[C@@H](CO)[C@@H]2Cn3c(ccc(-c4cccnc4)c3=O)[C@@H]2N1Cc1cocn1	0	·	5	·	·
CCCC(=O)N1CCC2(CC1)CN(S(C)(=O)=O)[C@H](CO)c1c2c2ccc(OC)cc2n1C	0	·	·	·	·
COc1ccccc1NC(=O)Nc1ccc2c(c1)CCC2	0	19	·	112*	·
CCOc1ccc2cc(C#N)c(SCC(=O)N3CCC(C)CC3)nc2c1	·	-5	-2	-1	-4
O=C(COc1ccc2ccccc2c1)N1CCCC1	·	36*	26	45	3
